# ChEMBL document CHEMBL2331366, “Bioactive indole alkaloids and phenyl ether derivatives from a marine-derived Aspergillus sp. Fungus” (J Nat Prod, 2013)
# Active and inactive are the calls of the source. No cut-off for these calls is given here.
# Columns and labels:
# Vibrio anguillarum = test: Antibacterial activity against Vibrio anguillarum ATCC 19019 assessed as growth inhibition; type: functional
# In short: (§1)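 In vitro antibacterial test against each listed strain. Activity is reported as MIC (μM), with ciprofloxacin as the positive control.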
# [1] = tested on: Staphylococcus epidermidis; test: Antibacterial activity against Staphylococcus epidermidis ATCC 12228 assessed as growth inhibition; type: functional; in short: as §1
# Vibrio parahaemolyticus = test: Antibacterial activity against Vibrio parahaemolyticus ATCC 17802 assessed as growth inhibition; type: functional; in short: as §1
# Staphylococcus aureus = test: Antibacterial activity against Staphylococcus aureus ATCC 27154 assessed as growth inhibition; type: functional; in short: as §1
# Pseudomonas putida = test: Antibacterial activity against Pseudomonas putida ATCC 17848 assessed as growth inhibition; type: functional; in short: as §1
# HL-60 = test: Cytotoxicity against human HL60 cells assessed as inhibition of cell viability by MTT assay; type: functional, cell-based
# Micrococcus = test: Antibacterial activity against Micrococcus tetragenus ATCC 13623 assessed as growth inhibition; type: functional, organism-based; in short: as §1
# K562 = test: Cytotoxicity against human K562 cells assessed as inhibition of cell viability by MTT assay; type: functional, cell-based
# Escherichia coli = test: Antibacterial activity against Escherichia coli ATCC 25922 assessed as growth inhibition; type: functional, organism-based; in short: as §1
# Bacillus cereus = test: Antibacterial activity against Bacillus cereus ACCC 11077 assessed as growth inhibition; type: functional, organism-based; in short: as §1
# [2] = tested on: Staphylococcus epidermidis; test: Ratio of ciprofloxacin MIC to compound MIC for Staphylococcus epidermidis ATCC 12228; type: functional
Structure (SMILES),MIC (Vibrio anguillarum),MIC [1],MIC (Staphylococcus aureus),MIC (Pseudomonas putida),MIC (Vibrio parahaemolyticus),IC50 (HL-60),growth inhibition (GI) (Vibrio anguillarum),growth inhibition (GI) (Micrococcus),IC50 (K562),growth inhibition (GI) [1],growth inhibition (GI) (Vibrio parahaemolyticus),growth inhibition (GI) (Staphylococcus aureus),growth inhibition (GI) (Escherichia coli),growth inhibition (GI) (Bacillus cereus),growth inhibition (GI) (Pseudomonas putida),Ratio [2]
Cc1cc(O)cc(Oc2cc(C)cc(OC(=O)c3ccccc3)c2)c1,> 100 µM,18.7 µM,> 100 µM,> 100 µM,18.7 µM,–,–,–,–,–,–,–,–,–,–,–
C=CC(C)(C)[C@]1(C[C@@H]2NC(=O)[C@@H]3CCCN3C2=O)C(=O)Nc2c1ccc1c2C=CC(C)(C)O1 [NOTOAMIDE C],–,–,–,–,–,> 10 µM,inactive,inactive,> 10 µM,inactive,inactive,inactive,inactive,inactive,inactive,–
C=CC(C)(C)[C@]1(C[C@@H]2NC(=O)[C@@]3(O)CCCN3C2=O)C(=O)Nc2c1ccc1c2C=CC(C)(C)O1,–,–,–,–,–,> 10 µM,inactive,inactive,> 10 µM,inactive,inactive,inactive,inactive,inactive,inactive,–
O=C(O)c1cn(C2CC2)c2cc(N3CCNCC3)c(F)cc2c1=O [CIPROFLOXACIN],0.0975 µM,–,0.78 µM,0.195 µM,0.195 µM,–,–,–,–,–,–,–,–,–,–,–
COc1cc(C)cc(Oc2cc(C)cc(OC)c2O)c1O,100 µM,> 100 µM,100 µM,> 100 µM,> 100 µM,> 10 µM,–,–,> 10 µM,–,–,–,–,–,–,–
CC1(C)C=Cc2c(ccc3c4c([nH]c23)C(C)(C)[C@@H]2C[C@]35CCCN3C(=O)[C@@]2(C4)NC5=O)O1 [STEPHACIDIN A],> 100 µM,14.5 µM,> 100 µM,> 100 µM,> 100 µM,> 10 µM,–,–,> 10 µM,–,–,–,–,–,–,–
C=CC(C)(C)[C@]1(C[C@@H]2NC(=O)[C@]3(OC)CCCN3C2=O)C(=O)Nc2c1ccc1c2C=CC(C)(C)O1 [NOTOAMIDE Q],–,–,–,–,–,> 10 µM,inactive,inactive,> 10 µM,inactive,inactive,inactive,inactive,inactive,inactive,–
COC(=O)c1c(C)c(Br)c(Oc2c(Br)c(C)c(Br)c(O)c2Br)c(Br)c1O,9.23 µM,100 µM,100 µM,> 100 µM,> 100 µM,–,–,–,–,–,–,–,–,–,–,–
C=CC(C)(C)[C@]1(C[C@@H]2NC(=O)[C@]3(O)CCCN3C2=O)C(=O)Nc2c1ccc1c2C=CC(C)(C)O1 [NOTOAMIDE M],–,–,–,–,–,> 10 µM,inactive,inactive,> 10 µM,inactive,inactive,inactive,inactive,inactive,inactive,–
CC1(C)C=Cc2c(ccc3c2NC(=O)[C@@]32C[C@@]34NC(=O)[C@]5(CCCN5C3=O)C[C@H]4C2(C)C)O1 [NOTOAMIDE B],–,–,–,–,–,> 10 µM,inactive,inactive,> 10 µM,inactive,inactive,inactive,inactive,inactive,inactive,–
COC(=O)c1c(C)cc(Oc2cc(C)cc(O)c2)cc1O,21.7 µM,2.71 µM,10.9 µM,21.7 µM,21.7 µM,> 10 µM,–,–,5.94 µM,–,–,–,–,–,–,–
C=CC(C)(C)[C@]1(C[C@@H]2NC(=O)[C@@]3(OC)CCCN3C2=O)C(=O)Nc2c1ccc1c2C=CC(C)(C)O1,–,–,–,–,–,> 10 µM,inactive,inactive,> 10 µM,inactive,inactive,inactive,inactive,inactive,inactive,–
C=CC(C)(C)[C@]1(C[C@@H]2NC(=O)C3=CCCN3C2=O)C(=O)Nc2c1ccc1c2C=CC(C)(C)O1 [DEHYDRONOTOAMIDE C],–,–,–,–,–,> 10 µM,inactive,inactive,> 10 µM,inactive,inactive,inactive,inactive,inactive,inactive,–
Cc1c(Br)c(O)c(Br)c(Oc2c(Br)c(C)c(Br)c(O)c2Br)c1Br,1.11 µM,0.556 µM,1.11 µM,1.11 µM,1.11 µM,–,–,–,–,–,–,–,–,–,–,5

# Continued, in another order:
MIC (Vibrio anguillarum),MIC [1],MIC (Staphylococcus aureus),MIC (Pseudomonas putida),Structure (SMILES),MIC (Vibrio parahaemolyticus),IC50 (HL-60),growth inhibition (GI) (Vibrio anguillarum),growth inhibition (GI) (Micrococcus),IC50 (K562),growth inhibition (GI) [1],growth inhibition (GI) (Vibrio parahaemolyticus),growth inhibition (GI) (Staphylococcus aureus),growth inhibition (GI) (Escherichia coli),growth inhibition (GI) (Bacillus cereus),growth inhibition (GI) (Pseudomonas putida),Ratio [2]
46 µM,100 µM,> 100 µM,100 µM,CC(=O)Oc1cc(C)cc(Oc2cc(C)cc(O)c2)c1,100 µM,–,–,–,–,–,–,–,–,–,–,–
100 µM,100 µM,100 µM,100 µM,Cc1cc(O)cc(Oc2cc(C)cc(O)c2O)c1 [CORDYOL C],100 µM,> 10 µM,–,–,> 10 µM,–,–,–,–,–,–,–
10.4 µM,20.8 µM,20.8 µM,10.4 µM,CCCCCOc1cc(C)cc(Oc2cc(C)cc(O)c2)c1,10.4 µM,–,–,–,–,–,–,–,–,–,–,–
100 µM,27.2 µM,54.3 µM,100 µM,Cc1cc(O)cc(Oc2cc(C)cc(O)c2)c1 [DIORCINOL],100 µM,> 10 µM,–,–,> 10 µM,–,–,–,–,–,–,–
> 100 µM,> 100 µM,> 100 µM,> 100 µM,COc1cc(C)cc(Oc2cc(C)cc(OC)c2OC)c1O [CORDYOL D],> 100 µM,> 10 µM,–,–,> 10 µM,–,–,–,–,–,–,–
23 µM,46 µM,46 µM,100 µM,CCCOc1cc(C)cc(Oc2cc(C)cc(O)c2)c1,2.87 µM,–,–,–,–,–,–,–,–,–,–,–
> 100 µM,> 100 µM,> 100 µM,> 100 µM,CC(=O)Oc1cc(C)cc(Oc2cc(C)cc(OC(C)=O)c2)c1,> 100 µM,–,–,–,–,–,–,–,–,–,–,–
25.6 µM,25.6 µM,51.2 µM,51.2 µM,COc1cc(C)cc(Oc2cc(C)cc(O)c2)c1 [CORDYOL E],51.2 µM,> 10 µM,–,–,> 10 µM,–,–,–,–,–,–,–
> 100 µM,> 100 µM,> 100 µM,> 100 µM,CCCCCOc1cc(C)cc(Oc2cc(C)cc(OCCCCC)c2)c1,100 µM,–,–,–,–,–,–,–,–,–,–,–
